HUVEC prolif 384: inhibitors of HUVEC proliferation, primary screen, cell-based, 384-well; hit rate 1.1% among 86,000; CellTiter-Glo luminescence, 72 h; active compounds read low; viability, % at 10 µM (by protocol);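 active = viability at or below 30%; inactive = viability above 30%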;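 note: 100% = median luminescence of DMSO-only cell control wells on each plate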
bCat KO growth: primary screen for growth suppressors in beta-catenin knockout HCT116 cells (colon tumor, human). viability, % at 10 µM. HCT116 beta-catenin knockout viability, CellTiter-Glo, 60 h; active compounds read low. AID 818, 2007. hit rate 1.5% among 140,000;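 active = viability at or under a set limit, the compound median less 4 SD, cut at about 6% in these data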;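 note: 0% = Hyamine 1622 control at 20 µM and 100% = untreated cell control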
HCT116 PTEN-null: growth suppression of PTEN-null HCT116, primary screen, cell-based, CellTiter-Glo. HCT116 PTEN-null viability, 60 h; active compounds read low. viability, % at 10 µM. AID 827, 2007. hit rate 1.2% among 140,000;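 active = viability at or below a set limit, 4 SD under the median of all tested compounds, cut at about 3.7% in these data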;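 note: PTEN knockout HCT116 line with beta catenin targeted HCT116 as companion control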
H69AR inhibit: proliferation blockers of H69AR lung cancer cells, primary screen, cell-based, human, 86K library. H69AR lung tumor viability, ATP luminescence, 72 h; active compounds read low. viability, % at 10 µM. hit rate 6% among 85,000. AID 598, 2007;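 active = viability at or below 40%; inactive = viability above 40%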;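 note: multidrug resistant small cell line overexpressing MRP-1 efflux transporter; 100% = mean luminescence of untreated control wells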
Fibroblast inh: antiproliferative effect on LL 47 fibroblasts – human, LL 47 cells, CellTiter-Glo luminescence, primary screen | LL 47 human lung fibroblast viability, ATP luminescence; active compounds read low | viability, % at 10 µM | hit rate 1.1% among 85,000 | AID 719, 2007;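 active = viability at or below 50% in the single dose screen; inactive = viability above 50%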;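 note: compound exposure lasted 72 h before the ATP readout; 100% = median luminescence of untreated cell-only wells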
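Assay system: human lung fibroblast line LL 47, low passage. Input: 1,150 fibroblasts seeded per well. Times: overnight cell rest, 72 h compound treatment at 37 °C. Evaluation: % viability of median cell-only signal. Technique: luminescent ATP detection, CellTiter-Glo. Control set: cell-only wells, no compound.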
Starred values were filed as active, the others as inactive; nt = not tested or not shown. Shown is part of a subset that was picked to be rich in hits.

SMILES	HUVEC prolif 384	bCat KO growth	HCT116 PTEN-null	H69AR inhibit	Fibroblast inh
CCCn1c(NC(=O)c2ccccc2)nc2ccccc21	86	42	38	31*	71
CNC(=O)COC(=O)c1cc(NC(=O)c2ccco2)c(OC)c(OC)c1	nt	86	99	nt	nt
O=C(CSc1nnc(-c2cccnc2)n1Cc1ccccc1)NCc1ccccc1	93	82	95	86	99
CNC(=O)COC(=O)[C@@H](Nc1ccc(S(=O)(=O)N2CCOCC2)cc1[N+](=O)[O-])C(C)C	nt	102	99	nt	nt
O=S(=O)(c1ccc2nc(COc3ccccc3)[nH]c2c1)N1CCOCC1	101	93	101	79	108
CN(C)CCSc1nnc2[nH]c3ccccc3c2n1	nt	82	93	nt	nt
CCOc1ccc(NC(=NCc2ccc3c(c2)OCO3)SC2CC(=O)N(c3ccc(OCC)cc3)C2=O)cc1 (centres undefined)	26*	2.2*	8	101	43*
N#C/C(=C1\C(=O)Nc2c(Cl)cc(Cl)cc21)c1nnc2n1CCCCC2	85	92	90	36*	99
Clc1ccc2oc3c(Cl)ncnc3c2c1	nt	3.0*	14	nt	nt
CN(C)CCCOc1ccc(C(C)(C)c2ccccc2)cc1	34	34	31	28*	79
COc1ccc(-c2oc3ncnc(NCCCN4CCOCC4)c3c2-c2ccc(OC)cc2)cc1	44	49	58	5.7*	60
O=C(C(c1ccccc1)c1ccccc1)N1CCN(Cc2ccc(Br)cc2)CC1	88	68	68	36*	78
CN(C)CCNC(=O)c1ccc(COc2ccc(Cl)cc2Cl)cc1	2.4*	3.1*	1.6*	1.4*	25*
c1ccc(OCCOCCN2CCN(C(c3ccccc3)c3ccccc3)CC2)cc1	nt	52	58	nt	nt
Cc1nnc(SCc2ccc3c(c2)OCO3)s1	111	99	103	106	110
O=S(=O)(c1ccc(S(=O)(=O)N2CCN(C/C=C/c3ccccc3)CC2)cc1)N1CCCC1	70	65	89	36*	84
Oc1c(I)cc(Cl)c2cccnc12	12*	18	8	8.3*	70
CCN1CCN(Cc2nc3c(c(=O)[nH]c(=O)n3C)n2Cc2ccccc2Cl)CC1	93	nt	nt	77	91
O=S1(=O)C=C(Sc2nc3ccccc3s2)c2ccccc21	12*	1.9*	1.2*	103	3.1*
COc1cccc2c1C(=O)c1c(O)c3c(c(O)c1C2=O)C[C@@](O)(C(C)=O)C[C@@H]3O[C@H]1C[C@H](N)[C@H](O)[C@H](C)O1	nt	0.8*	0.8*	nt	nt
Cc1ccc(NC(=O)CSCC(=O)N2c3ccccc3CCc3ccccc32)cc1	nt	66	67	nt	nt
Cc1ccc(O)c(C(=O)c2cnc3c(c2)CN(C)C(=O)N3)c1	nt	47	44	nt	nt
CNC(=O)C1C(=S)NC(N)=C(C#N)C1c1ccccc1 (centres undefined)	nt	0.5*	1.0*	nt	nt
N/C(Cc1ccc([N+](=O)[O-])cc1)=N\OC(=O)c1ccc2ccccc2c1	24*	76	78	66	74
Cc1ccc2cccc(NC(=S)NC(=O)c3c(Br)cnn3C)c2n1	62	59	57	26*	82
SMILES	HUVEC prolif 384	bCat KO growth	HCT116 PTEN-null	H69AR inhibit	Fibroblast inh
Cc1ccc(-n2nc(C)c(C3C(C#N)=C(N)OC4=C3C(=O)CCC4)c2Cl)cc1 (centres undefined)	91	nt	nt	51	92
COc1ccc(-c2nn(-c3ccccc3)cc2C(=O)O)cc1OC	104	88	91	96	108
CCn1c(/C=C/N(C)c2ccccc2)[n+](CC)c2ccc(Cl)cc21	nt	3.8*	5	nt	nt
CCN1CCc2c(C#N)c(NCc3ccccc3)nc(N(CC)CC)c2C1	55	67	68	58	82
C=CCN(c1ccccc1)S(=O)(=O)c1ccc(Cl)c(C(=O)OCC(=O)c2[nH]c(C)c(C(C)=O)c2C)c1	nt	96	99	nt	nt
CCCCn1c(SCC(=O)Nc2cc(C(F)(F)F)ccc2Cl)nnc1C(CC)N(C)C (centres undefined)	nt	88	84	nt	nt
CCn1cc(C(=O)NCc2ccco2)c(=O)c2cc(S(=O)(=O)N3CCC(C)CC3)ccc21	44	54	62	68	92
CCCCCOC(=O)Cn1c(SCC(=O)Nc2ccccc2)nc2c1c(=O)[nH]c(=O)n2C	77	94	86	32*	97
